Measurements: ChEMBL document CHEMBL4428083, “Mitochondrial-Targeting MET Kinase Inhibitor Kills Erlotinib-Resistant Lung Cancer Cells” (ACS Med Chem Lett, 2016)
Calls of active or inactive are those of the source. The rule behind the calls is not given here.

Tests used:
[1] = target: Hepatocyte growth factor receptor (Homo sapiens) (UniProt P08581); assay: Inhibition of MET phosphorylation at Y1234/1235 in mitochondria isolated from erlotinib-resistant human HCC827B cells at 4 uM after 1 to 1.5 hrs by immunoblot analysis
Procedure, shortened: (§1)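 Whole HCC827B cells, or mitochondria first purified from them, were treated separately with 4 μM compound for 1 and 1.5 h, then immunoblotted for p-MET Y1234/1235. Each lane held 10 μg protein; loading controls were SDHA for mitochondria and actin for whole cells.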

[2] = Drug uptake in mitochondria of erlotinib-resistant human HCC827B cells assessed as R1 gated population at 4 uM after 1 hr by MTR staining based FACS analysis (reference value: >98%); format: ADME
[3] = Effect on total MET expression level in mitochondria isolated from erlotinib-resistant human HCC827B cells at 4 uM after 1 to 1.5 hrs by immunoblot analysis; format: ADME
HCC827 [4] = assay: Induction of apoptosis in erlotinib-resistant human HCC827B cells assessed as increase in cleaved caspase 3 level at 4 uM measured up to 60 hrs by immunoblot analysis; format: functional, cell-based
Procedure, shortened: (§2)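 HCC827B cells treated with 4 μM compound; whole-cell lysates collected at 12, 24, 36, 48 and 60 h and immunoblotted for cleaved PARP and cleaved caspases 3 and 7. Control was untreated cells at 0 h; GAPDH was the loading control.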

HCC827 [5] = assay: Induction of apoptosis in erlotinib-resistant human HCC827B cells assessed as increase in cleaved caspase 7 level at 4 uM measured up to 60 hrs by immunoblot analysis; format: functional, cell-based; procedure, shortened: as §2
[6] = Drug uptake in mitochondria of human HeLa cells at 4 uM after 3 hrs by MTR dye/Hoechst 33342 staining based confocal microscopy; format: ADME
Procedure, shortened: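 HeLa cells were exposed to 4 μM compound for 3 h, then stained with MitoTracker Red and Hoechst 33342 and imaged by confocal microscopy. Intrinsic compound green fluorescence (Ex 460, Em 520 nm) was compared for overlap with MTR.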

HCC827 [7] = assay: Induction of apoptosis in erlotinib-resistant human HCC827B cells assessed as increase in cleaved PARP level at 4 uM measured up to 60 hrs by immunoblot analysis; format: functional, cell-based; procedure, shortened: as §2
HCC827 [8] = assay: Effect on total MET expression level in erlotinib-resistant human HCC827B cells at 4 uM after 1 to 1.5 hrs by immunoblot analysis; format: ADME, cell-based; settings: hcc827, 4 µM
[9] = target: Hepatocyte growth factor receptor (Homo sapiens) (UniProt P08581); assay: Inhibition of MET phosphorylation at Y1234/1235 in mitochondria isolated from compound treated erlotinib-resistant human HCC827B cells at 4 uM after 24 hrs by immunoblot analysis
Procedure, shortened: (§3)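 HCC827B cells exposed to 4 μM compound for 24 h; whole-cell lysates and mitochondria then isolated from treated cells and immunoblotted for p-MET Y1234/1235. Each lane held 10 μg protein; loading controls were actin (whole cells) and SDHA (mitochondria).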

HCC827 [10] = assay: Cytotoxicity against erlotinib-resistant human HCC827B cells expressing MET assessed as reduction in cell viability after 72 hrs by MTT assay; format: functional, cell-based; settings: HCC827, 72 h
Procedure, shortened: (§4)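 Colorimetric tetrazolium assay after 72 h exposure; IC50 derived from viability. Comparisons between compounds by unpaired Student's t test.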

HCC827 [11] = assay: Cytotoxicity against erlotinib-sensitive human HCC827A cells assessed as reduction in cell viability after 72 hrs by MTT assay; format: functional, cell-based; settings: HCC827, 72 h; procedure, shortened: as §4
[12] = target: Hepatocyte growth factor receptor (Homo sapiens) (UniProt P08581); assay: Inhibition of MET phosphorylation at Y1234/1235 in erlotinib-resistant human HCC827B cells at 4 uM after 1 to 1.5 hrs by immunoblot analysis; procedure, shortened: as §1
TAMH = assay: Cytotoxicity against TAMH assessed as reduction in cell viability after 24 hrs by cell titer glo based luminescence assay; settings: Mus musculus
Procedure, shortened: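 TAMH (TGFα-transformed murine hepatocytes; stable, nontumorigenic, metabolically competent line) exposed to compound for 24 h; IC50 from viability.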

HCC827 [13] = assay: Cytotoxicity against erlotinib-sensitive human HCC827A cells assessed as cell viability at 1 uM after 72 hrs by MTT assay; format: functional; settings: HCC827, 72 h, read-out: Activity
Procedure, shortened: (§5)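 Colorimetric tetrazolium viability assay with erlotinib at 1 μM; % viability reported, n = 3.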

HCC827 [14] = assay: Cytotoxicity against erlotinib-resistant human HCC827B cells assessed as cell viability at 1 uM after 72 hrs by MTT assay; format: functional; settings: HCC827, 72 h, read-out: Activity; procedure, shortened: as §5
[15] = target: Hepatocyte growth factor receptor (Homo sapiens) (UniProt P08581); assay: Inhibition of MET phosphorylation at Y1234/1235 in erlotinib-resistant human HCC827B cells at 4 uM after 24 hrs by immunoblot analysis; procedure, shortened: as §3
[16] = Drug uptake in mitochondria of erlotinib-resistant human HCC827B cells assessed as R1 gated population at 4 uM after 1 hr by FACS analysis (reference value: >98%); format: ADME

Hepatocyte growth factor receptor (Homo sapiens), sequence (P08581 whole entry): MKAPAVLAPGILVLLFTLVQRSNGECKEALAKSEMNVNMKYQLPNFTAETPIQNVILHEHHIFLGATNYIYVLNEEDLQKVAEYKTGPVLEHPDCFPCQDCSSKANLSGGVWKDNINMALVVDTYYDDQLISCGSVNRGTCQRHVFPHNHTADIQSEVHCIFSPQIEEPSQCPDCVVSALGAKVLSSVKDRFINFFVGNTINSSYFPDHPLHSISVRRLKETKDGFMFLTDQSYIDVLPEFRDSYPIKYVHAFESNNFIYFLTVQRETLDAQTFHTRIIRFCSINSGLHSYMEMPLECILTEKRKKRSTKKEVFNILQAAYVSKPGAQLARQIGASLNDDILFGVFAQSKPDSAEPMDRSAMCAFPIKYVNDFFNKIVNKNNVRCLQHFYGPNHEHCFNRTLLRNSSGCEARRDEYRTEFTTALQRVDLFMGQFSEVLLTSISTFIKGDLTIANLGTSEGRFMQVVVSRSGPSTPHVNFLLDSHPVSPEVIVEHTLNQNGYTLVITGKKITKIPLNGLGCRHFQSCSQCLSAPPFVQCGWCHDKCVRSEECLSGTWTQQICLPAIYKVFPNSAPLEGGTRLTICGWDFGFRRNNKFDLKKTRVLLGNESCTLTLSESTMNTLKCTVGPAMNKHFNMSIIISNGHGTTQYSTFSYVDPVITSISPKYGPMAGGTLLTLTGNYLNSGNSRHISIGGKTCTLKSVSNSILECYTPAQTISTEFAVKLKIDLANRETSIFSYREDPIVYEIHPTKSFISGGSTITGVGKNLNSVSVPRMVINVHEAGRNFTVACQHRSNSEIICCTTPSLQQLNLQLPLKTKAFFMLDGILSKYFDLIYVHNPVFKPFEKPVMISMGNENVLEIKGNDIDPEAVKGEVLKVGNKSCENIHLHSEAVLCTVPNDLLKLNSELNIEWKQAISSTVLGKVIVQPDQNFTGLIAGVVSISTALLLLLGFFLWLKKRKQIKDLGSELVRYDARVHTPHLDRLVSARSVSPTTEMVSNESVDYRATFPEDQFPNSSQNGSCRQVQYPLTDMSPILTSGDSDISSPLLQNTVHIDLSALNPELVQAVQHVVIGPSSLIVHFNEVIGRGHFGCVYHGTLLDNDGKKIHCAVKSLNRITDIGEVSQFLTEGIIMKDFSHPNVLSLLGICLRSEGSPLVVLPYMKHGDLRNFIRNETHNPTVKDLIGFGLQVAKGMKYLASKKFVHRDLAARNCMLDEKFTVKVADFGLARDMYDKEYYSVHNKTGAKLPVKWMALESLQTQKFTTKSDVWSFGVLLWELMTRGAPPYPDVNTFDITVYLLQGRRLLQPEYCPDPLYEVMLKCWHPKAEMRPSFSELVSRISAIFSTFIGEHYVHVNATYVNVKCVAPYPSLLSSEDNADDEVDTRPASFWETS

| inhibition [1] | Drug uptake [2] [%] | Drug uptake [6] | inhibition [9] | inhibition [12] | inhibition [15] | Drug uptake [16] [%] | SMILES | Activity [3] | Activity (HCC827 [4]) | Activity (HCC827 [5]) | Activity (HCC827 [7]) | Activity (HCC827 [8]) | IC50 (HCC827 [10]) [µM] | IC50 (HCC827 [11]) [µM] | IC50 (TAMH) [µM] | viability at 1 µM (HCC827 [13]) [%] | viability at 1 µM (HCC827 [14]) [%] |
| --- | --- | --- | --- | --- | --- | --- | --- | --- | --- | --- | --- | --- | --- | --- | --- | --- | --- |
| inactive | 35 | Not Active | Active | Active |  |  | Cc1[nH]c(/C=C2\C(=O)Nc3ccc(S(=O)(=O)Cc4c(Cl)cccc4Cl)cc32)c(C)c1C(=O)N1CCC[C@@H]1CN1CCCC1 [PHA-665752] | Non-Toxic | Active | Active | Active | Non-Toxic | 8.9 | 15.7 | 8.9 |  |  |
|  |  |  |  |  |  |  | C#Cc1cccc(Nc2ncnc3cc(OCCOC)c(OCCOC)cc23)c1 [ERLOTINIB] |  |  |  |  |  |  |  |  | 22.4 | 72.4 |
| inactive | 95 | Active | Active | Active | Active | 98 | Cc1[nH]c(/C=C2\C(=O)Nc3ccc(S(=O)(=O)Cc4c(Cl)cccc4Cl)cc32)c(C)c1C(=O)NCC[P+](c1ccccc1)(c1ccccc1)c1ccccc1.[Br-] | Non-Toxic | Active | Active | Active | Non-Toxic | 5.3 | 16.7 | 15.1 |  |  |
